Screening data (PubChem)
TRPC6 act – activators of mouse TRPC6 channel; Q61143; HEK293-TRPC6 membrane potential dye fluorescence; active compounds read high; B-score at 10 µM; actives 0.13% (n = 310,000); AID 2550;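 active = B-score of the integrated fluorescence ratio above library mean plus 3 SD, and starting fluorescence ratio within library mean plus 5 SD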;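 note: higher score means more depolarization so channel activation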
Target sequence (Q61143 whole entry, looked up): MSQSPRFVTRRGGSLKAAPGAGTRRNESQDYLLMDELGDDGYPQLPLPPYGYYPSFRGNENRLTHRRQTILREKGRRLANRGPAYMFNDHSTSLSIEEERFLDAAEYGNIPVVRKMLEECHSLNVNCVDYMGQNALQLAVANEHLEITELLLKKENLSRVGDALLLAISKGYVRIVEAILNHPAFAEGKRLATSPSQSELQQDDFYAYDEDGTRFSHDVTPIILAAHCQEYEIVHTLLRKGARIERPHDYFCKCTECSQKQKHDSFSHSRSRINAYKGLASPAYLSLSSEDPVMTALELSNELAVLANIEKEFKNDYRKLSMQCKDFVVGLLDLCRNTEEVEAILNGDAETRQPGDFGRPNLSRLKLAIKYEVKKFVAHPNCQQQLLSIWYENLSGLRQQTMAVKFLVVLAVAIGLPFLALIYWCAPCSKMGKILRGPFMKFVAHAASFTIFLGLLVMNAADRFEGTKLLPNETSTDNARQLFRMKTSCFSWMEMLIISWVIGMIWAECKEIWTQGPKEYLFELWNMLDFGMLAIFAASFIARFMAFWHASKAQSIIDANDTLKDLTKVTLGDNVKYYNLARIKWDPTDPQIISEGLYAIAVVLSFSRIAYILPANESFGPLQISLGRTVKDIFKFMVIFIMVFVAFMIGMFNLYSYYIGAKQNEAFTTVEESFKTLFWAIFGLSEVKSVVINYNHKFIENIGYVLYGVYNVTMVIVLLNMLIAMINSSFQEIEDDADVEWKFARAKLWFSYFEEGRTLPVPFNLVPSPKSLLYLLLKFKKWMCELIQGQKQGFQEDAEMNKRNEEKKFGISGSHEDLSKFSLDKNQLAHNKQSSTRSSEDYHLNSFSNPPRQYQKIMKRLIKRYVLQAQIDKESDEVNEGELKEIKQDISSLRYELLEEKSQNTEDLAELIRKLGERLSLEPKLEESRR
TRPC6 inhibitor – mouse TRPC6 channel inhibition; Q61143; actives 1.1% (n = 310,000); HEK293-TRPC6, membrane potential dye, ACh-evoked depolarization; active compounds read low; B-score at 10 µM;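 active = B-score under library mean minus 3 SD, initial fluorescence not abnormally high, positive integrated signal ratio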;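 note: B-score derived from integrated fluorescence ratio over the kinetic read; more negative B-score means stronger inhibition of depolarization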
TRPC4 PAM – TRPC4 (mouse) allosteric potentiation | B-score at 10 µM | HEK293 TRPC4beta/mu-opioid, DAMGO EC20, Fluo-4 Ca2+ flux; active compounds read high | actives 0.42% (n = 310,000) | Q9QUQ5 | AID 2227;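 active = B-score of calcium response area above 5 SD of library B-scores, with initial fluorescence ratio within 5 SD of library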;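 note: B-score of integrated fluorescence ratio over time as area under calcium response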
TRPC4 block – TRPC4 (mouse) channel inhibition; Q9QUQ5; HEK293 TRPC4beta/mu-opioid, DAMGO-evoked Fluo4 calcium flux; active compounds read low; B-score at 10 µM; actives 0.39% (n = 300,000); AID 2247;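 active = B-score over 3 SD under the library average, no early fluorescence shift, positive overall ratio signal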
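material = TRPC4beta/mu-opioid receptor HEK293 cell line | probe or stimulus = sequential submaximal and maximal DAMGO stimulation | compound dosing = one concentration per compound | measured by = Fluo4 Ca2+ flux fluorescence | evaluation = integrated fluorescence ratio relative to baseline, converted to per-well B score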
TRPC4 act – opens the mouse TRPC4 cation channel | B-score at 10 µM | AID 2237 | Q9QUQ5 | HEK293 TRPC4beta/mu-opioid, Fluo4 calcium fluorescence; active compounds read high | actives 0.49% (n = 310,000);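 active = B-score above 5 SD of library B-scores, and initial fluorescence ratio not above library mean plus 5 SD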;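 note: positive B-score marks a calcium rise read as TRPC4 activation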
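Incubation: 45 min room-temperature Fluo4 loading, 110 s read / System: HEK293 cells stably co-expressing mouse TRPC4beta and mu-opioid receptor / Signal: Fluo4 fluorescence, kinetic / Control set: buffer (low) and maximal DAMGO (high) / Measure: integrated baseline-normalised fluorescence ratio, converted to per-well B score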
TRPC4 spec 2 – second check of whether TRPC6 inhibitors also affect mouse TRPC4; actives 42% (n = 920); shares compounds with TRPC6 inhibitor; inhibition, % at 10 µM; AID 2776; HEK293 TRPC4/MOR, membrane potential dye fluorescence; channel activated by saturating DAMGO dose;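 active = compounds whose fluorescence signal differed from control wells by over 3 SD, either direction, in both duplicate plates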
TRPC4 spec – mouse TRPC4 off-target activity of TRPC6 inhibitors; activity change, negative = inhibition, % at 10 µM; shares compounds with TRPC6 inhibitor; actives 61% (n = 920); HEK293 TRPC4/mu-opioid, membrane potential fluorescence;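 active = rise or fall in signal beyond 3 SD of buffer-only wells in both replicate plates, either sign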;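 note: integrated kinetic ratio of fluorescence range over baseline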
HEK293 MPD ctr 2-1 – second counter-screen for TRPC6 inhibitors: parental HEK293 cells. actives 31% (n = 920). shares compounds with TRPC6 inhibitor. signal change vs control, % at 10 µM. parental HEK293 membrane potential dye fluorescence; maximal acetylcholine challenge after compound addition. AID 2779;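 active = membrane potential signal moving either way by over 3 SD of the maximum-effect control, in both duplicate plates, meaning non-specific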
HEK293 MPD ctr-1 – counter-screen for TRPC6 inhibitors: effect in parental HEK293 cells. shares compounds with TRPC6 inhibitor. parental HEK293 membrane potential dye fluorescence. membrane potential signal change, % at 10 µM. actives 60% (n = 920);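 active = membrane potential signal shifting up or down by more than 3 SD of buffer-only wells, on both duplicate plates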
HEK293 MPD ctr-2 – checks TRPC6 modulator effects in parental HEK293 cells; shares compounds with TRPC6 inhibitor; membrane potential signal change, % at 10 µM; AID 488924; membrane potential dye fluorescence; actives 51% (n = 2,400);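 active = membrane potential signal moves up or down beyond 5 SD from buffer-only wells, on both duplicate plates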
HEK293 MPD ctr 2-2 – second check of TRPC6 modulator effects in parental HEK293 cells; shares compounds with TRPC6 inhibitor; membrane potential dye fluorescence; after compound, maximal acetylcholine stimulation; inhibition, % at 10 µM; actives 14% (n = 2,400);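 active = membrane potential signal drops by more than 5 SD from the mean control signal, in both duplicate plates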;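 note: plate controls were acetylcholine ECmax control wells for no effect and buffer only wells for full effect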
TRPC4/MOR mod – tests whether TRPC6 modulators also affect mouse TRPC4 | actives 69% (n = 2,400) | percent change from control (negative = decrease, positive = increase), % at 10 µM | HEK293 TRPC4/mu-opioid, membrane potential fluorescence | shares compounds with TRPC6 inhibitor;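 active = membrane potential signal moved up or down beyond 5 SD of buffer control wells, in both duplicate plates, actives on both sides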;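 note: plate controls were assay buffer wells for no effect and DAMGO maximal-effect wells for full effect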
TRPC4 ctr inh 2 – mouse TRPC4 off-target activity of TRPC6 modulators, second screen | HEK293 TRPC4/mu-opioid, membrane potential dye fluorescence; stimulated with maximal-effect DAMGO | shares compounds with TRPC6 inhibitor | inhibition, % at 10 µM | actives 55% (n = 2,400);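 active = drop in membrane potential signal beyond 5 SD of the control wells in both duplicate plates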;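 note: TRPC4 counter screen for TRPC6 hits run under conditions tuned for TRPC6 not TRPC4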
TRPC6 block conf – mouse TRPC6 inhibitor confirmation | AID 488960 | inhibition, % at 10 µM | actives 43% (n = 3,300) | shares compounds with TRPC6 inhibitor | HEK293-TRPC6, membrane potential dye, ACh-evoked depolarization;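 active = fluorescence ratio falls more than 5 SD below the full-stimulation control mean, in both duplicate runs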;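 note: integrated fluorescence ratio of peak minus minimum over baseline after agonist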
TRPC6 act confirm – confirmation of mouse TRPC6 activators | shares compounds with TRPC6 inhibitor | HEK293-TRPC6 membrane potential dye fluorescence, FDSS | activation, % at 10 µM | actives 11% (n = 2,800);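 active = ratio signal rise beyond 5 SD above unstimulated control wells' mean, seen in both duplicate runs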;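 note: plate controls were buffer EC0 wells for no effect and acetylcholine ECmax response for full effect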
Active calls of the source: *; i = inactive; . = not tested or not shown. Hits are enriched below; roughly 2.3% of the tested compounds scored in any of these assays.

SMILES	TRPC6 act	TRPC6 inhibitor	TRPC4 PAM	TRPC4 block	TRPC4 act	HEK293 MPD ctr-2	HEK293 MPD ctr 2-2	TRPC4/MOR mod	TRPC4 ctr inh 2	TRPC6 block conf	TRPC6 act confirm	others
Cc1ccccc1C(=O)N/N=C/c1ccc([N+](=O)[O-])s1	12.5*	-6.1*	i	i	i	i	i	13.0%*	i	i	i
CCN(CC)C(=O)NC1CC2CCCC(C1)N2Cc1ccccc1 (centres undefined)	i	i	i	i	i	.	.	.	.	.	.
COC(=O)c1cccc(CSC(=S)N2CCCC2)c1	12.7*	i	i	i	i	i	i	i	i	.	130.0%*
CCOc1ccc(N(C)c2ccc(/C=C3/SC(=S)NC3=O)cc2)cc1	18*	i	i	i	i	i	i	81.5%*	i	i	i
CN(C)CCC#CC(O)(c1ccccc1)c1ccccc1	i	-5.69*	i	i	i	i	98.0%*	7.0%*	i	83.5%*	.
COc1ccc(CN(CC(=O)NCc2ccccc2)C(=O)CCC(=O)Nc2nccs2)cc1	i	i	i	i	i	.	.	.	.	.	.
Cc1cccn2c(=O)c3cc(C(=O)NCc4cccnc4)c(=N)n(C(C)C)c3nc12	i	-6.16*	i	i	i	i	i	i	38.0%*	i	i
CCOC(=O)C1(Cc2ccccc2)CCCN(S(=O)(=O)N(C)C)C1 (centres undefined)	i	i	i	i	i	.	.	.	.	.	.
CC(C)c1ccc(S(=O)(=O)/N=C2\C=C(NS(=O)(=O)c3ccccc3)C(=O)c3ccccc32)cc1	i	-5.26*	i	-13*	i	-169.5%*	64.0%*	-30.5%*	80.0%*	68.5%*	i
CCCc1cc(=O)oc2c(C)c(OCC(=O)NCCCn3ccnc3)ccc12	i	-5.76*	i	i	i	-135.5%*	i	-19.5%*	i	i	i
CCOC(=O)c1cc2[nH]c3ccccc3c2[n+](-c2ccc([N+](=O)[O-])cc2)c1C	i	-7.6*	i	i	i	-275.0%*	i	-49.5%*	56.0%*	60.0%*	i
Cc1c(OCC(=O)N2C[C@H]3C[C@@H](C2)c2cccc(=O)n2C3)ccc2c3c(c(=O)oc12)CCC3	i	i	i	i	i	.	.	.	.	.	.
Cc1ccc(NC(=O)c2cc(-c3cccs3)nc3ccccc23)nc1	i	-6.36*	i	i	i	i	i	i	39.0%*	i	i
COc1cc(C(=O)NCCSc2ccc(F)cc2)cc(OC)c1OC	i	i	i	i	i	.	.	.	.	.	.
O=C(Nc1cccc(-n2cnnn2)c1)c1cnccc1Cl	i	i	i	i	i	.	.	.	.	.	.
CC1(C)CC2CC(C)(CN2/C=N/c2sc3c(c2C#N)CC(C)(C)NC3(C)C)C1 (centres undefined)	i	i	i	i	i	.	.	.	.	.	.
COCCNc1nc2nonc2nc1N1CCC(N(C)C)C1 (centres undefined)	i	-5.42*	i	i	i	i	i	i	i	i	i
N#Cc1c2ccc(O)cc2n2ccccc12	15.5*	-6.83*	i	i	i	435.5%*	86.5%*	55.0%*	i	64.5%*	125.5%*
CCC(C)c1ccccc1OCCCNC1CCCC1 (centres undefined)	i	-5*	i	i	i	232.5%*	i	57.5%*	58.0%*	44.5%*	.
CCCOC(=O)C(C)n1cnc2scc(-c3ccc(C)cc3)c2c1=O (centres undefined)	i	i	i	i	i	.	.	.	.	.	.
Cc1nc(SCC(=O)c2ccccc2)c(C#N)c(-c2ccco2)c1C(=O)NCc1ccco1	14.3*	i	i	i	i	220.0%*	i	16.0%*	i	i	52.0%*
N#CC(C#N)=C/C=C(\Nc1ccc(Cl)cc1)c1ccc(Cl)cc1	i	-5.16*	i	i	i	i	i	i	37.5%*	i	i
COc1ccc2nc(C)cc(SCC(=O)NNC(=O)COc3ccc(C)cc3)c2c1	i	i	i	i	i	.	.	.	.	.	.
CCOc1cccc2cc(C(=O)NCc3ccc(Cl)cc3)c(=N)oc12	i	i	i	i	i	.	.	.	.	.	.
CN(C(=O)COC(=O)c1cccc(S(=O)(=O)N2CCCCC2)c1)C1CCS(=O)(=O)C1 (centres undefined)	i	i	i	i	i	.	.	.	.	.	.
CC1CCCCC1Nc1nc2ccc(Cl)cc2n2cnnc12 (centres undefined)	i	i	i	i	i	.	.	.	.	.	.
